From ChEMBL document CHEMBL4118245, “Stereoselective synthesis of new rac-quercitols containing hydroxymethyl groups as glucosidase inhibitors” (Bioorg Med Chem Lett, 2018)

Key:
Saccharomyces cerevisiae [1] = experiment: Inhibition of Saccharomyces cerevisiae alpha-glucosidase at 180 uM using 4-nitrophenyl D-glucopyranoside as substrate after 3 mins by UV/Vis spectrophotometric method relative to control
In short: (§1)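 Compounds were tested at 10, 20, 25, 45, 80, 120 and 180 µM, with percent enzyme inhibition reported at each level. Acarbose served as the positive control. The study ran four experiments per compound, each in triplicate, and reports mean ± S.D. IC50 is the concentration giving 50% inhibition of enzyme activity under the assay conditions, taken from this concentration series.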

Saccharomyces cerevisiae [2] = experiment: Inhibition of Saccharomyces cerevisiae alpha-glucosidase at 25 uM using 4-nitrophenyl D-glucopyranoside as substrate after 3 mins by UV/Vis spectrophotometric method relative to control; in short: as §1
Saccharomyces cerevisiae [3] = experiment: Inhibition of Saccharomyces cerevisiae alpha-glucosidase at 20 uM using 4-nitrophenyl D-glucopyranoside as substrate after 3 mins by UV/Vis spectrophotometric method relative to control; in short: as §1
Prunus dulcis [4] = experiment: Inhibition of almond beta-glucosidase at 25 uM using p-nitrophenyl D-glucopyranoside as substrate after 3 mins by UV/Vis spectrophotometric method relative to control; in short: as §1
Prunus dulcis [5] = experiment: Inhibition of almond beta-glucosidase at 45 uM using p-nitrophenyl D-glucopyranoside as substrate after 3 mins by UV/Vis spectrophotometric method relative to control; in short: as §1
Saccharomyces cerevisiae [6] = experiment: Inhibition of Saccharomyces cerevisiae alpha-glucosidase at 80 uM using 4-nitrophenyl D-glucopyranoside as substrate after 3 mins by UV/Vis spectrophotometric method relative to control; in short: as §1
Saccharomyces cerevisiae [7] = experiment: Inhibition of Saccharomyces cerevisiae alpha-glucosidase at 10 uM using 4-nitrophenyl D-glucopyranoside as substrate after 3 mins by UV/Vis spectrophotometric method relative to control; in short: as §1
Prunus dulcis [8] = experiment: Inhibition of almond beta-glucosidase at 80 uM using p-nitrophenyl D-glucopyranoside as substrate after 3 mins by UV/Vis spectrophotometric method relative to control; in short: as §1
Prunus dulcis [9] = experiment: Inhibition of almond beta-glucosidase at 10 uM using p-nitrophenyl D-glucopyranoside as substrate after 3 mins by UV/Vis spectrophotometric method relative to control; in short: as §1
Prunus dulcis [10] = experiment: Inhibition of almond beta-glucosidase at 20 uM using p-nitrophenyl D-glucopyranoside as substrate after 3 mins by UV/Vis spectrophotometric method relative to control; in short: as §1
Prunus dulcis [11] = experiment: Inhibition of almond beta-glucosidase at 120 uM using p-nitrophenyl D-glucopyranoside as substrate after 3 mins by UV/Vis spectrophotometric method relative to control; in short: as §1
Saccharomyces cerevisiae [12] = experiment: Inhibition of Saccharomyces cerevisiae alpha-glucosidase at 120 uM using 4-nitrophenyl D-glucopyranoside as substrate after 3 mins by UV/Vis spectrophotometric method relative to control; in short: as §1
Saccharomyces cerevisiae [13] = experiment: Inhibition of Saccharomyces cerevisiae alpha-glucosidase at 45 uM using 4-nitrophenyl D-glucopyranoside as substrate after 3 mins by UV/Vis spectrophotometric method relative to control; in short: as §1
Prunus dulcis [14] = experiment: Inhibition of almond beta-glucosidase at 180 uM using p-nitrophenyl D-glucopyranoside as substrate after 3 mins by UV/Vis spectrophotometric method relative to control; in short: as §1
[15] = Inhibition of almond beta-glucosidase using p-nitrophenyl D-glucopyranoside as substrate after 3 mins by UV/Vis spectrophotometric method; set-up: species or system Prunus dulcis; in short: as §1
[16] = Inhibition of Saccharomyces cerevisiae alpha-glucosidase using 4-nitrophenyl D-glucopyranoside as substrate after 3 mins by UV/Vis spectrophotometric method; in short: as §1

SMILES | inhibition (Saccharomyces cerevisiae [1]) | inhibition (Saccharomyces cerevisiae [2]) | inhibition (Saccharomyces cerevisiae [3]) | inhibition (Prunus dulcis [4]) | inhibition (Prunus dulcis [5]) | inhibition (Saccharomyces cerevisiae [6]) | inhibition (Saccharomyces cerevisiae [7]) | inhibition (Prunus dulcis [8]) | inhibition (Prunus dulcis [9]) | inhibition (Prunus dulcis [10]) | inhibition (Prunus dulcis [11]) | inhibition (Saccharomyces cerevisiae [12]) | inhibition (Saccharomyces cerevisiae [13]) | inhibition (Prunus dulcis [14]) | IC50 [15] | IC50 [16]
OC[C@H]1C[C@@H](O)[C@H](O)[C@H](O)[C@H]1CO | 42.2% | 19.4% | 18.8% | 28.4% | 30.4% | 21.4% | 15.8% | 31.8% | 3.4% | 27.8% | 32.1% | 37.6% | 19.9% | 33.3% |  | 
C[C@H]1O[C@H](O[C@H]2[C@H](O)[C@@H](O)[C@@H](O[C@H]3[C@H](O)[C@@H](O)C(O)O[C@@H]3CO)O[C@@H]2CO)[C@H](O)[C@@H](O)[C@@H]1N[C@H]1C=C(CO)[C@@H](O)[C@H](O)[C@H]1O (some centres undefined) [ACARBOSE] | 74% | 33% | 30% | 29% | 39% | 60% | 22% | 52% | 17% | 25% | 60% | 63% | 46% | 66% | 57.8 µM | 52.5 µM
OC[C@H]1C[C@H](O)[C@H](O)[C@H](O)[C@H]1CO | 25% | 14% | 6% | 29% | 34.3% | 20% | 2% | 37.5% | 18% | 20.4% | 42.7% | 22% | 19% | 51.8% | 198 µM | 
OC[C@H]1C[C@H](O)[C@@H](O)[C@@H](O)[C@H]1CO | 42% | 19% | 13% | 12.7% | 13.7% | 31% | 10% | 19.1% | 2.2% | 4.98% | 20.2% | 40% | 21% | 30.8% |  | 
